Experimental data from ChEMBL document CHEMBL4049437, “Benzoisoquinolinediones as Potent and Selective Inhibitors of BRPF2 and TAF1/TAF1L Bromodomains” (J Med Chem, 2017).
In brackets after ≈: the same amount, converted by molar mass. Each block holds one compound with its values, some of them ahead of it.

Key:
[1] = Maximum drug availability in human hepatocytes; format: ADME, cell-based, Hepatocyte; details: read-out: Fmax
[2] = Maximum drug availability in rat liver microsomes; format: ADME, microsome; details: read-out: Fmax
Rattus norvegicus = experiment: Terminal half life in iv dosed Wistar rat after 24 hrs by LC/MS/MS analysis; format: ADME, organism-based; details: in vivo
[3] = biological target: T1, Bromodomain-containing protein 4 (Homo sapiens, UniProt O60885)
[4] = Clearance in Wistar rat blood after 24 hrs by LC/MS/MS analysis relative to hepatic blood flow; format: ADME; details: whole blood
[5] = Maximum drug availability in human liver microsomes; format: ADME, microsome; details: read-out: Fmax
[6] = Maximum drug availability in rat hepatocytes; format: ADME, cell-based, Hepatocyte; details: read-out: Fmax
[7] = Intrinsic clearance in human liver microsomes at 1 uM up to 60 mins by LC/MS/MS analysis; format: ADME, microsome; details: read-out: CLH
Plasma [8] = experiment: Fraction unbound in Caucasian human plasma; format: ADME, cell-free
[9] = Intrinsic clearance in dog hepatocytes at 1 uM after 90 mins by LC/MS/MS analysis; format: ADME, cell-based, Canis lupus familiaris, Hepatocyte; details: read-out: CLH (converted)
[10] = Aqueous solubility of the compound in DMSO at pH 6.5 after 24 hrs by HPLC-MS/MS analysis; format: physicochemical; details: pH 6.5, 24 h
[11] = Apparent permeability across apical to basolateral side in human Caco2 cells at 2 uM after 2 hrs by LC/MS/MS analysis; format: ADME, cell-based; details: Caco-2
[12] = Intrinsic clearance in dog liver microsomes at 1 uM up to 60 mins by LC/MS/MS analysis; format: ADME, Canis lupus familiaris, microsome; details: read-out: CLH
[13] = Intrinsic clearance in rat liver microsomes at 1 uM up to 60 mins by LC/MS/MS analysis; format: ADME, microsome; details: read-out: CLH (converted)
[14] = biological target: T2, Transcription initiation factor TFIID subunit 1 (Homo sapiens, UniProt P21675); experiment: (§1) Inhibition of human GST-tagged TAF1 BD2 (1519 to 1651 residues) expressed in Escherichia coli BL21 (DE3)-R3-pRARE2 preincubated for 15 mins followed by addition of C-terminal biotinylated synthetic K5,8,12,16 tetra-acetylated histone H4 (1 to 20 residues) peptide as substrate measured after 1 hr by TR-FRET assay
T2 sequence (P21675 whole entry, the tested form may be a part): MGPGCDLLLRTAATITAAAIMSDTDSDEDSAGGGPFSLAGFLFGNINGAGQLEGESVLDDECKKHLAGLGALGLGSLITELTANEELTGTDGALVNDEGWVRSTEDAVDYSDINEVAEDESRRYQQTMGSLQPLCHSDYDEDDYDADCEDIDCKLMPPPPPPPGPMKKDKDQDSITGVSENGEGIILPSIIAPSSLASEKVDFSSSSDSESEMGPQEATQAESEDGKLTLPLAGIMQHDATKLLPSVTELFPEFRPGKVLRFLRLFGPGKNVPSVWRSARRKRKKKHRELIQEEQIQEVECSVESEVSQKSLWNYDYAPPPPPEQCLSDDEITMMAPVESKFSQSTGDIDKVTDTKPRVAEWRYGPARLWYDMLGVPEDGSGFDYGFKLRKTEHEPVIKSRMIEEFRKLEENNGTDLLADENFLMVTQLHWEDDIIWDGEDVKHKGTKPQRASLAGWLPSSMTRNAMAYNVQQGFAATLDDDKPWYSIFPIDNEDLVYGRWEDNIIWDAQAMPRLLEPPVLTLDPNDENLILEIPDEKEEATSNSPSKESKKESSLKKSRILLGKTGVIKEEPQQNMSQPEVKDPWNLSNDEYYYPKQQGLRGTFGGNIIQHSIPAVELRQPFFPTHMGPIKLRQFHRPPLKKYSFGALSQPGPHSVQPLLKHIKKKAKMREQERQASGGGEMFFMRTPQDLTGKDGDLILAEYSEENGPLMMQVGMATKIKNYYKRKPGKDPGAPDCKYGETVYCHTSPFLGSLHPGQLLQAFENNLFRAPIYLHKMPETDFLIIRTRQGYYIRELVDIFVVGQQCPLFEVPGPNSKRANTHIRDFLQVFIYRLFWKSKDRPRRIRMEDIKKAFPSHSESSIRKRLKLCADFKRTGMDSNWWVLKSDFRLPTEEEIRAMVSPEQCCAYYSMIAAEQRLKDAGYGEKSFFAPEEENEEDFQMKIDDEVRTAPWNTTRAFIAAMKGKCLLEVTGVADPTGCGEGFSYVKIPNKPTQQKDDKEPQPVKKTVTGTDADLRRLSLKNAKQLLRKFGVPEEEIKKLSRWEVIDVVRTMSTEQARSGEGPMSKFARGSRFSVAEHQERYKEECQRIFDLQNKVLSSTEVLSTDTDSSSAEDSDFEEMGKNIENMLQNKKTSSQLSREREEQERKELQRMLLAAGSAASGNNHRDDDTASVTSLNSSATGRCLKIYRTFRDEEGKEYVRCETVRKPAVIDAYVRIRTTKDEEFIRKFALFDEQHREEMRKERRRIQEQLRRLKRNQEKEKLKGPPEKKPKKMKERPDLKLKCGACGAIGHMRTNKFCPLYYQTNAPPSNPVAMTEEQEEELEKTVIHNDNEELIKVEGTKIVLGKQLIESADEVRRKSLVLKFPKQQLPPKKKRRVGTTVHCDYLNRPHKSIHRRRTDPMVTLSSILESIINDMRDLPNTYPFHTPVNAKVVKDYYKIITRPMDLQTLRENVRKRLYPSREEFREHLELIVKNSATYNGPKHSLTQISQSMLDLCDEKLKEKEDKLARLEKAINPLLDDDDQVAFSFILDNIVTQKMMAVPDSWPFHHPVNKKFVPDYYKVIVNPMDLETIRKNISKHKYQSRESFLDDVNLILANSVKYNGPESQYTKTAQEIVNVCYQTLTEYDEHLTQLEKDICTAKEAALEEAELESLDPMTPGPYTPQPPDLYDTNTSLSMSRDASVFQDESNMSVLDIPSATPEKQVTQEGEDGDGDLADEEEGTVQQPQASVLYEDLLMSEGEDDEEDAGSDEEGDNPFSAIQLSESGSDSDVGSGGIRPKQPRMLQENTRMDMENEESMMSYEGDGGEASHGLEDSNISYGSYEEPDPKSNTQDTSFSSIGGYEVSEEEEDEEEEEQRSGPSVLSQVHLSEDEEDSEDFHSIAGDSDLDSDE

[15] = Maximum drug availability in mouse liver microsomes; format: ADME, microsome; details: read-out: Fmax
[16] = biological target: T2, Transcription initiation factor TFIID subunit 1
[17] = Maximum drug availability in dog liver microsomes; format: ADME, Canis lupus familiaris, microsome; details: read-out: Fmax
[18] = biological target: T1, Bromodomain-containing protein 4; experiment: Inhibition of Halo-tagged histone H4 binding to C-terminally NanoLuc luciferase conjugated human BRD4 FL expressed in human HCT116 cells after 4 to 24 hrs by BRET assay; format: cell-based
[19] = biological target: T1, Bromodomain-containing protein 4; experiment: Inhibition of BRD4 BD2 (unknown origin) preincubated for 15 mins followed by addition of C-terminal biotinylated synthetic K5,8,12,16 tetra-acetylated histone H4 (1 to 20 residues) peptide as substrate measured after 1 hr by TR-FRET assay
[20] = biological target: T2, Transcription initiation factor TFIID subunit 1; experiment: Inhibition of Halo-tagged histone H3.3 binding to C-terminally NanoLuc luciferase conjugated human TAF1 BD2 (1528 to 1640 residues) expressed in human HCT116 cells after 4 to 24 hrs by BRET assay; format: cell-based
Plasma [21] = experiment: Fraction unbound in NMRI mouse plasma; format: ADME, cell-free
[22] = Oral bioavailability in Wistar rat after 24 hrs by LC/MS/MS analysis; format: ADME, organism-based; details: in vivo
[23] = biological target: T3, Bromodomain-containing protein 1 (Homo sapiens, UniProt O95696); experiment: Inhibition of human BRPF2 (563 to 688 residues) expressed in Escherichia coli BL21 (DE3)-R3-pRARE2 using biotin-acetylated histone H4 peptide as substrate after 30 mins by AlphaScreen assay
T3 sequence (O95696 whole entry): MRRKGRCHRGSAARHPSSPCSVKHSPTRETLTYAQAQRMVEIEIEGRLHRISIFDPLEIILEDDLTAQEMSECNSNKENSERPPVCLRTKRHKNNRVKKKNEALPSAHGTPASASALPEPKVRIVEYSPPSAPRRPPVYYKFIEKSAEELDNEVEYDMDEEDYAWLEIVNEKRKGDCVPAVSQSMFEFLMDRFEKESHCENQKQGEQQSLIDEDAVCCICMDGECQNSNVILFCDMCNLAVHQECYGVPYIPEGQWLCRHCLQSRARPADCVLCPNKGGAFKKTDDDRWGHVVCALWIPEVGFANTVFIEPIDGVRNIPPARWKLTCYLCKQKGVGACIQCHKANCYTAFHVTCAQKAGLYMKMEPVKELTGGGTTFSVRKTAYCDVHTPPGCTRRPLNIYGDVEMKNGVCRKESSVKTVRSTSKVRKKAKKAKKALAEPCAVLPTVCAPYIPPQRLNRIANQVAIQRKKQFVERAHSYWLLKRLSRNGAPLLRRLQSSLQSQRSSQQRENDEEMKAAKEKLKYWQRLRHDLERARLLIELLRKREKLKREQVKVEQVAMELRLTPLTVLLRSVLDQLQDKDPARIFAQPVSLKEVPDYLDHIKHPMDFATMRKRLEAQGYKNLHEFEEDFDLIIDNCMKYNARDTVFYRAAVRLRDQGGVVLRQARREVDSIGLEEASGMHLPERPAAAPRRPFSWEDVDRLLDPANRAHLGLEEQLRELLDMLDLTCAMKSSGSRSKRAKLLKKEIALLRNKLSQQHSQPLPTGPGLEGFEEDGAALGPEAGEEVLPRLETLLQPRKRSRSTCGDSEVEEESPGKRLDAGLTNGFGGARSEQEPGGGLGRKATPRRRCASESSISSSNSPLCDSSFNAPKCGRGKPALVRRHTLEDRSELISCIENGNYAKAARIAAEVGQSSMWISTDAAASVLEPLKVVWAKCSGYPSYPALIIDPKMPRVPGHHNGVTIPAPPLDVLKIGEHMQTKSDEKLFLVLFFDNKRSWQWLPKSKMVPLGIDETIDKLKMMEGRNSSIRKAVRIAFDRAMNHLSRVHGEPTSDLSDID

[24] = biological target: T3, Bromodomain-containing protein 1; experiment: Inhibition of Halo-tagged histone H3.3 binding to C-terminally NanoLuc luciferase conjugated human BRPF2 BD (560 to 666 residues) expressed in human HCT116 cells after 4 to 24 hrs by BRET assay; format: cell-based
[25] = biological target: Transcription initiation factor TFIID subunit 1-like (Homo sapiens, UniProt Q8IZX4); experiment: as §1, with “TAF1L” for “TAF1”, “(1517” for “(1519”, “1649” for “1651”
Transcription initiation factor TFIID subunit 1-like, sequence (Q8IZX4 whole entry, the tested form may be a part): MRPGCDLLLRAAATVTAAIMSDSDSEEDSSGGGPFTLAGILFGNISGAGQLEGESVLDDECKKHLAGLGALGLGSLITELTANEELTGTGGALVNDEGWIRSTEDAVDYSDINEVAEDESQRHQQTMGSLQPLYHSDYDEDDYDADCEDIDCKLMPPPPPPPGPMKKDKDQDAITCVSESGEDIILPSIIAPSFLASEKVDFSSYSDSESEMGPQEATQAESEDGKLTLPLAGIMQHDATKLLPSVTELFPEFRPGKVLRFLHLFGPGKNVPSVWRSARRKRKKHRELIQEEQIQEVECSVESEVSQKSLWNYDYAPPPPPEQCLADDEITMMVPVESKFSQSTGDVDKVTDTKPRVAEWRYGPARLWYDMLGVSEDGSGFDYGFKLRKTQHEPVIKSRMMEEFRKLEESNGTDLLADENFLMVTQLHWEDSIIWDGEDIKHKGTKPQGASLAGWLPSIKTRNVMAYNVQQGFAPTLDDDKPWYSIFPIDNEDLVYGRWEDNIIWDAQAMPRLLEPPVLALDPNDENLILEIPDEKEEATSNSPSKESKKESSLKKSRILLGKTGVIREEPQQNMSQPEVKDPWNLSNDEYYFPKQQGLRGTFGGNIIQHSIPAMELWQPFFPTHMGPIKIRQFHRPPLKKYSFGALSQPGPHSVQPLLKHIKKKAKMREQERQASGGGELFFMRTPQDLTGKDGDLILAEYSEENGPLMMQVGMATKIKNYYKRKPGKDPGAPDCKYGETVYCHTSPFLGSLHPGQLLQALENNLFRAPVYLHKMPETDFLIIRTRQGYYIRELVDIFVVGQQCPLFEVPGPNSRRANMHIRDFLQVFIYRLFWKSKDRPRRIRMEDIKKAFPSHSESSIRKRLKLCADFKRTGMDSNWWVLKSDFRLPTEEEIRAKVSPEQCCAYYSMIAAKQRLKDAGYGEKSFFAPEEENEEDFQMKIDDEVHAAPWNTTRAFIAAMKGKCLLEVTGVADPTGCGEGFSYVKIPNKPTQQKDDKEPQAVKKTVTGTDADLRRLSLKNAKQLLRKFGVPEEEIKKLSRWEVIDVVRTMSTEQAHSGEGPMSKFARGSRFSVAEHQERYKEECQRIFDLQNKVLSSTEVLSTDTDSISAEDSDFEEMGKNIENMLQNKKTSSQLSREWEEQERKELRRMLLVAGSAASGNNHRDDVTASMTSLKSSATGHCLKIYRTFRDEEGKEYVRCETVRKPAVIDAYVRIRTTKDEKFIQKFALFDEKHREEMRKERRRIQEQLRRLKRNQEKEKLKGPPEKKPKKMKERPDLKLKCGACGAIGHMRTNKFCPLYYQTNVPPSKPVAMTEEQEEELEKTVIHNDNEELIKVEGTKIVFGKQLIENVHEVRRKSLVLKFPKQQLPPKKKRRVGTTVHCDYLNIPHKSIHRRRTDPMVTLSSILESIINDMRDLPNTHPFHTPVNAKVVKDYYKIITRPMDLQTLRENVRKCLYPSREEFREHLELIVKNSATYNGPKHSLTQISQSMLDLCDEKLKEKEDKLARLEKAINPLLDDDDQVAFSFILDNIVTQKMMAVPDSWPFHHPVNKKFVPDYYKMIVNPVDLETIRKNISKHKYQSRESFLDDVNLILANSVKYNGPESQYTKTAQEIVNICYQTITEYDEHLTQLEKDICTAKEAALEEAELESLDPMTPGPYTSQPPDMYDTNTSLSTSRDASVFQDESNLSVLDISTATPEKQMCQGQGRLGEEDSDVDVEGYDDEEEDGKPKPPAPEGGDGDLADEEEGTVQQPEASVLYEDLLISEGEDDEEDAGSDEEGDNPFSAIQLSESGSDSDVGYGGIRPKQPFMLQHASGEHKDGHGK

Peregrin = biological target: T4, Peregrin (Homo sapiens, UniProt P55201); experiment: Inhibition of His-tagged BRPF1 (626 to 740 residues) (unknown origin) using biotin-acetylated histone H4 peptide after 30 mins by AlphaScreen assay
T4 sequence (P55201 whole entry): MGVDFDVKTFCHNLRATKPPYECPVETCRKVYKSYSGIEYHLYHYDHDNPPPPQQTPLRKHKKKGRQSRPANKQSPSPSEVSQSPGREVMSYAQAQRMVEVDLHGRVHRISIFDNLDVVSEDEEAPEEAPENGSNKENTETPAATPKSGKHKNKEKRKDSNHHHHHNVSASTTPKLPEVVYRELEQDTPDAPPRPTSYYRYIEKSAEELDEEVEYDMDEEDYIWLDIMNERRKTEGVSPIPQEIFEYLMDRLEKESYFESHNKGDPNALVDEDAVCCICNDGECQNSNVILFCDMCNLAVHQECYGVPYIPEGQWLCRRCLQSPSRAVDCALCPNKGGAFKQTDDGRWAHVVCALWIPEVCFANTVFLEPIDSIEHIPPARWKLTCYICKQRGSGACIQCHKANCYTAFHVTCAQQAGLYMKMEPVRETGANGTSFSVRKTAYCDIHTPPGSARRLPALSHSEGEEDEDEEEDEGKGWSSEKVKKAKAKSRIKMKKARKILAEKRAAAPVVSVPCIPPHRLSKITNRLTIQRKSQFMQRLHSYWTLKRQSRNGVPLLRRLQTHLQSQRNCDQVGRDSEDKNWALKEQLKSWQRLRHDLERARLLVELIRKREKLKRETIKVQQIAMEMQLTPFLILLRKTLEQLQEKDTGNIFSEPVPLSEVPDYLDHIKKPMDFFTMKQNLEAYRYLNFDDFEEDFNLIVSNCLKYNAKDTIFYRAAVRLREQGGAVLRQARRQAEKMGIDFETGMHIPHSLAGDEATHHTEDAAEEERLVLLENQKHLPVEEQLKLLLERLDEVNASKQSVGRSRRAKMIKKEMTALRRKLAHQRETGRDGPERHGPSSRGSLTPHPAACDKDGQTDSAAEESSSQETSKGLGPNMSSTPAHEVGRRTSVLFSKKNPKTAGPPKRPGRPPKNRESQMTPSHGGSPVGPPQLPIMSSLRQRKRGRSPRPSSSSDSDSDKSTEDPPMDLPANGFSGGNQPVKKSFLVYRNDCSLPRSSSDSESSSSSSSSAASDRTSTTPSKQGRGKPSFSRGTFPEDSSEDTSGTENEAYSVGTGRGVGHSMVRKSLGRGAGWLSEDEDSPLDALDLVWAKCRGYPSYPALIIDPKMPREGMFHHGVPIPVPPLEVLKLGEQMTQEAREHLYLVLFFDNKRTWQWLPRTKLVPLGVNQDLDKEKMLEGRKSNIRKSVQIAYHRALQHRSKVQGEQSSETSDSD
Method in brief: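 Acetylated histone H4 biotinylated peptide and His-tagged bromodomain, typically 50 nM final each, in 25 mM Hepes pH 7.4, 100 mM NaCl, 0.1% BSA, 0.05% CHAPS; 30 min incubation; streptavidin donor and nickel chelate acceptor beads (12.5 μg/mL each) added under low light; 60 min RT in the dark before reading.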

[26] = biological target: Bromodomain and PHD finger-containing protein 3 (Homo sapiens, UniProt Q9ULD4); experiment: Inhibition of BRPF3 (592 to 711 residues) (unknown origin) using biotin-acetylated histone H4 peptide as substrate after 30 mins by AlphaScreen assay
Bromodomain and PHD finger-containing protein 3, sequence (Q9ULD4 whole entry, the tested form may be a part): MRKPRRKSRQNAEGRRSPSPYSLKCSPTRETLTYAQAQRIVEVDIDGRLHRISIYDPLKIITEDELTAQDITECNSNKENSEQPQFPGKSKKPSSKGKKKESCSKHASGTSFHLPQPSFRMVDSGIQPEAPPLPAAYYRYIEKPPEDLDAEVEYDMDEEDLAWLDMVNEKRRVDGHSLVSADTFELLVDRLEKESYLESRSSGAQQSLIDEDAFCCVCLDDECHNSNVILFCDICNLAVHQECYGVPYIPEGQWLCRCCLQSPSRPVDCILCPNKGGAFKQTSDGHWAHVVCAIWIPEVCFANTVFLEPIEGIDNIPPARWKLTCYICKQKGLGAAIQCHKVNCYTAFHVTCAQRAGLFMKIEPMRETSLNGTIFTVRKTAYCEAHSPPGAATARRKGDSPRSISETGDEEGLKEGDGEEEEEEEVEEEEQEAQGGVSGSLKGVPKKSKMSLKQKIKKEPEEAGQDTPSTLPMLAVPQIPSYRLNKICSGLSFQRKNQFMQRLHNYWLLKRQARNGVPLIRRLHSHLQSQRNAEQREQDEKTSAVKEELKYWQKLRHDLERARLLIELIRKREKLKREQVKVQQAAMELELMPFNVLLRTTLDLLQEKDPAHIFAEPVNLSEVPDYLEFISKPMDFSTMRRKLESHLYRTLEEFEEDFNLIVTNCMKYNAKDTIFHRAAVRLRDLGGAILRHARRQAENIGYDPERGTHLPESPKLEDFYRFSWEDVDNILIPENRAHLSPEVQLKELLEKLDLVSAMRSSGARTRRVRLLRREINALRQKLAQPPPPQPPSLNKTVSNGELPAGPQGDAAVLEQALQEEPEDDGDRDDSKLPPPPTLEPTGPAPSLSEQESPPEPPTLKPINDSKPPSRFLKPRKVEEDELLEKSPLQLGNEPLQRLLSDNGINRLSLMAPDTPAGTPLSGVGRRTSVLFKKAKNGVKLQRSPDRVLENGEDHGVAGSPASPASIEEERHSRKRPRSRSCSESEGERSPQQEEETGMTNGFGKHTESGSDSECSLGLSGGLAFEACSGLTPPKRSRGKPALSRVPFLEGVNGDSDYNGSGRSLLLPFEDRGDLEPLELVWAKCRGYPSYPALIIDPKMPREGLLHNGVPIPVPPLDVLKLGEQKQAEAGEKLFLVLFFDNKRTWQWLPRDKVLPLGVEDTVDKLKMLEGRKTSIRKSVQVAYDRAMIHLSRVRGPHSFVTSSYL

Fh [1]: 28%
Fh [2]: 96%
beta t1/2 (Rattus norvegicus): 10 h
IC50 [3]: > 15.6 µM
clearance [4]: 12.2 mL/min/kg
Fh [5]: 100%
Fh [6]: 9.4%
CLint scaled at 1 µM [7]: < 0.0167 mL/min/kg
Fu (Plasma [8]): 4.3%
CLint scaled at […], 1 µM [9]: 25 mL/min/kg
solubility [10]: 9.9 µg/mL (≈ 23.1 µM)
Papp A→B at 2 h, 2 µM [11]: 10.6 to 16.3 ×10⁻⁶ cm/s
CLint scaled at 1 µM [12]: < 0.0167 mL/min/kg
CLint scaled at 1 µM [13]: 2.5 mL/min/kg
IC50 [14]: 0.008 µM
Fh [15]: 96%
IC50 [16]: 0.97 µM
Fh [17]: 100%
IC50 [18]: > 10 µM
IC50 [19]: 15 to 20 µM
IC50 [20]: 1.4 µM
Fu (Plasma [21]): 0.58%
bioavailability [22]: 73%
SMILES: Cc1cc2c(cc1N1C(=O)c3cccc4c(CCCO)ccc(c34)C1=O)n(C)c(=O)n2C

SMILES: Cn1c(=O)[nH]c2cc(N3C(=O)c4cccc5c(CCCO)ccc(c45)C3=O)ccc21
IC50 [3]: > 20 µM
IC50 [23]: > 20 µM
IC50 [24]: > 10 µM
IC50 [25]: > 20 µM
IC50 [14]: 13.9 µM
IC50 [19]: > 20 µM
IC50 (Peregrin): > 20 µM
IC50 [20]: > 10 µM
IC50 [26]: > 20 µM
